Assays:
[1] = Plasma protein binding in Sprague-Dawley rat at 2 uM; format: ADME, cell-free; conditions: read-out: PPB (converted)
Method in brief: (§1)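 Plasma protein binding measured in mouse, rat, dog and monkey plasma at 2 μM compound.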

Mus musculus [2] = assay: Inhibition of HDAC in CD1 nu/nu mouse tumor xenografted with human HCT116 cells assessed as plasma drug level causing increase in H2BK5 acetylation at 100 mg/kg, po bid after 4 hrs by ELISA; format: functional, HCT-116
in vivo [3] = conditions: CD1 nu/nu, mouse, po, 525 mg/kg
Mus musculus [4] = assay: Unbound Cmax in 3 week po dosed CD1 nu/nu mouse xenografted with human HCT116 cells; format: ADME, organism-based, HCT-116; conditions: in vivo, 504 h
Mus musculus [5] = assay: Inhibition of HDAC in CD1 nu/nu mouse tumor xenografted with human HCT116 cells assessed as plasma drug level causing increase in H2BK5 acetylation at 200 mg/kg, po qd after 48 hrs by ELISA; format: functional, HCT-116
[6] = Oral bioavailability in Sprague-Dawley rat at 4 mg/kg; format: ADME, organism-based; conditions: in vivo
[7] = Plasma clearance in CD-1 mouse at 5 mg/kg, iv; format: ADME, organism-based; set-up: dose 5 mg/kg, route intravenous
Method in brief: (§2)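 Intravenous dosing at 5 (mouse), 2 (rat), 0.5 (dog) and 0.5 (monkey) mg/kg. Plasma clearance, steady-state volume of distribution and half-life derived from the plasma profile.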

[8] = Half life in Sprague-Dawley rat at 2 mg/kg, iv; format: ADME, organism-based; set-up: dose 2 mg/kg, route intravenous; conditions: in vivo; method in brief: as §2
Mus musculus [9] = assay: Inhibition of HDAC in CD1 nu/nu mouse tumor xenografted with human HCT116 cells assessed as plasma drug level causing increase in H2BK5 acetylation at 200 mg/kg, po qd after 1 hr by ELISA; format: functional, HCT-116
Mus musculus [10] = assay: Inhibition of HDAC in CD1 nu/nu mouse tumor xenografted with human HCT116 cells assessed as plasma drug level causing increase in H2BK5 acetylation at 100 mg/kg, po bid after 24 hrs by ELISA; format: functional, HCT-116
[11] = Oral bioavailability in rhesus monkey at 1 mg/kg; format: ADME, organism-based, Macaca mulatta; conditions: in vivo
[12] = Cmax in CD1 nu/nu mouse xenografted with human HCT116 cells at 150 mg/kg, po qd for 3 weeks; format: ADME, organism-based, HCT-116; set-up: dose 150 mg/kg, route oral; conditions: in vivo
Method in brief: (§3)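 HCT116 cells (5 × 10^6 per mouse) injected subcutaneously into the right flank of CD1 nu/nu mice. Once tumors reached ~325 mm3, mice were randomized into groups of 12 and dosed orally for 21 days, once daily (qd) or biweekly (biw). Vehicle was 40% v/v PEG-400 plus 25% w/v HPβCD at 20 μL/g.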

[13] = Plasma protein binding in rhesus monkey at 2 uM; format: ADME, cell-free, Macaca mulatta; conditions: read-out: PPB (converted); method in brief: as §1
Mus musculus [14] = assay: Inhibition of HDAC in CD1 nu/nu mouse tumor xenografted with human HCT116 cells assessed as plasma drug level causing increase in H2BK5 acetylation at 67 mg/kg, po tid after 8 hrs by ELISA; format: functional, HCT-116
[15] = Volume of distribution at steady state in Sprague-Dawley rat at 2 mg/kg, iv; format: ADME, organism-based; set-up: dose 2 mg/kg, route intravenous; conditions: in vivo, read-out: Vdss; method in brief: as §2
[16] = Half life in beagle dog at 0.5 mg/kg, iv; format: ADME, organism-based, Canis lupus familiaris; set-up: dose 0.5 mg/kg, route intravenous; conditions: in vivo; method in brief: as §2
in vivo [17] = conditions: CD1 nu/nu, mouse, po, 150 mg/kg
Mus musculus [18] = assay: Inhibition of HDAC in CD1 nu/nu mouse tumor xenografted with human HCT116 cells assessed as plasma drug level causing increase in H2BK5 acetylation at 67 mg/kg, po tid after 48 hrs by ELISA; format: functional, HCT-116
[19] = Drug metabolism in human hepatocytes assessed as glucose conjugate level; format: ADME, cell-based, Hepatocyte
[20] = Plasma clearance in Sprague-Dawley rat at 2 mg/kg, iv; format: ADME, organism-based; set-up: dose 2 mg/kg, route intravenous; method in brief: as §2
[21] = Drug metabolism in rat hepatocytes; format: ADME, cell-based, Hepatocyte
Mus musculus [22] = assay: Inhibition of HDAC in CD1 nu/nu mouse tumor xenografted with human HCT116 cells assessed as plasma drug level causing increase in H2BK5 acetylation at 67 mg/kg, po tid after 4 hrs by ELISA; format: functional, HCT-116
in vivo [23] = conditions: CD1 nu/nu, mouse, po, 50 mg/kg
Mus musculus [24] = assay: Inhibition of HDAC in CD1 nu/nu mouse tumor xenografted with human HCT116 cells assessed as plasma drug level causing increase in H2BK5 acetylation at 200 mg/kg, po qd after 72 hrs by ELISA; format: functional, HCT-116
Rattus norvegicus = assay: Dose normalized AUC in Sprague-Dawley rat at 4 mg/kg, po; format: ADME, organism-based; set-up: dose 4 mg/kg, route oral; conditions: in vivo
Method in brief: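 Oral exposure, dose-normalized (μM·h·kg/mg), from a PK study also run with iv dosing (rat 2 mg/kg iv, 4 mg/kg po; monkey 0.5 mg/kg iv, 1 mg/kg po). Plasma clearance, Vdss, half-life and oral bioavailability also derived.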

[25] = Cmax in CD1 nu/nu mouse xenografted with human HCT116 cells at 525 mg/kg, po administered biweekly for 3 weeks; format: ADME, organism-based, HCT-116; set-up: dose 525 mg/kg, route oral; conditions: in vivo; method in brief: as §3
[26] = Cmax in CD1 nu/nu mouse xenografted with human HCT116 cells at 100 mg/kg, po qd for 3 weeks; format: ADME, organism-based, HCT-116; set-up: dose 100 mg/kg, route oral; conditions: in vivo; method in brief: as §3
[27] = Volume of distribution at steady state in rhesus monkey at 0.5 mg/kg, iv; format: ADME, organism-based, Macaca mulatta; set-up: dose 0.5 mg/kg, route intravenous; conditions: in vivo, read-out: Vdss; method in brief: as §2
[28] = Drug metabolism in human hepatocytes assessed as carboxylic acid level; format: ADME, cell-based, Hepatocyte
Mus musculus [29] = assay: Inhibition of HDAC in CD1 nu/nu mouse tumor xenografted with human HCT116 cells assessed as plasma drug level causing increase in H2BK5 acetylation at 67 mg/kg, po tid after 24 hrs by ELISA; format: functional, HCT-116
[30] = AUC (0 to 24 hrs) in CD1 nu/nu mouse xenografted with human HCT116 cells at 100 mg/kg, po qd for 3 weeks; format: ADME, organism-based, HCT-116; set-up: time < 24 hr, dose 100 mg/kg, route oral; conditions: in vivo
Method in brief: (§4)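 HCT116 cells (5 × 10^6/mouse) injected sc into right flank of CD1 nu/nu mice; at ~325 mm3 tumors, randomized into groups of 12. Oral dosing 21 days, once daily or biweekly, in 40% v/v PEG-400 and 25% w/v HPβCD at 20 μL/g. […] Tumor size by caliper.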

[31] = AUC (0 to 24 hrs) in CD1 nu/nu mouse xenografted with human HCT116 cells at 525 mg/kg, po administered biweekly for 3 weeks; format: ADME, organism-based, HCT-116; set-up: time < 24 hr, dose 525 mg/kg, route oral; conditions: in vivo; method in brief: as §4
Mus musculus [32] = assay: Inhibition of HDAC in CD1 nu/nu mouse tumor xenografted with human HCT116 cells assessed as plasma drug level causing increase in H2BK5 acetylation at 67 mg/kg, po tid after 72 hrs by ELISA; format: functional, HCT-116
[33] = Oral bioavailability in beagle dog at 1 mg/kg; format: ADME, organism-based, Canis lupus familiaris; conditions: in vivo
Mus musculus [34] = assay: Inhibition of HDAC in CD1 nu/nu mouse tumor xenografted with human HCT116 cells assessed as plasma drug level causing increase in H2BK5 acetylation at 100 mg/kg, po bid after 72 hrs by ELISA; format: functional, HCT-116
in vivo [35] = conditions: CD1 nu/nu, mouse, po, 875 mg/kg
[36] = Half life in rhesus monkey at 0.5 mg/kg, iv; format: ADME, organism-based, Macaca mulatta; set-up: dose 0.5 mg/kg, route intravenous; conditions: in vivo; method in brief: as §2
[37] = AUC (0 to 24 hrs) in CD1 nu/nu mouse xenografted with human HCT116 cells at 875 mg/kg, po administered biweekly for 3 weeks; format: ADME, organism-based, HCT-116; set-up: time < 24 hr, dose 875 mg/kg, route oral; conditions: in vivo; method in brief: as §4

Nc1ccc(-c2cccs2)cc1NC(=O)c1ccc(N2CCC3(CC2)CNC(=O)O3)nc1
fraction unbound at 2 µM [1]: 0.002 | INH (Mus musculus [2]): 9.6 µM | concentration at 24 h (in vivo [3]): 9.4 µM | fCmax (Mus musculus [4]): 240 nM | INH (Mus musculus [5]): 0.2 µM | bioavailability [6]: 28% | clearance [7]: 27 mL/min/kg | half-life [8]: 4.2 h | INH (Mus musculus [9]): 11.9 µM | INH (Mus musculus [10]): 0.4 µM | bioavailability [11]: 100% | Cmax [12]: 16.6 µM | fraction unbound at 2 µM [13]: 0.016 | INH (Mus musculus [14]): 8.2 µM | Vd [15]: 0.7 L/kg | half-life [16]: 1.4 h | concentration at 24 h (in vivo [17]): 3.3 µM | INH (Mus musculus [18]): 0.1 µM | Drug metabolism [19]: metabolite_notdetected | clearance [20]: 3.6 mL/min/kg | Drug metabolism [21]: metabolite_notdetected | INH (Mus musculus [22]): 13.8 µM | concentration at 24 h (in vivo [23]): 0.9 µM | INH (Mus musculus [24]): 0.3 µM | AUC/dose (Rattus norvegicus): 3 µM·kg·h/mg | Cmax [25]: 56.8 µM | Cmax [26]: 6.9 µM | Vd [27]: 7.8 L/kg | Drug metabolism [28]: metabolite_notdetected | INH (Mus musculus [29]): 1.5 µM | AUC at 24 h [30]: 110 µM·h | AUC at 24 h [31]: 808 µM·h | INH (Mus musculus [32]): 0.3 µM | bioavailability [33]: 17% | INH (Mus musculus [34]): 0.2 µM | concentration at 24 h (in vivo [35]): 19.3 µM | half-life [36]: 7.1 h | AUC at 24 h [37]: 1220 µM·h

— ChEMBL document CHEMBL3286368, “Delayed and Prolonged Histone Hyperacetylation with a Selective HDAC1/HDAC2 Inhibitor” (ACS Med Chem Lett, 2014)
